Only some compounds are listed: those with a hit (about 2% of all), similar ones and a draw of the others.
CAL PDZ FP-1: inhibitors of human CAL PDZ peptide binding; purified CAL PDZ, TMR-peptide fluorescence polarization, 1 h; hit rate 0.02% among 330,000; inhibition, % at 20 µM;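 active = highest replicate inhibition of at least 40%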;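 also: plate controls were DMSO neutral control wells for no effect and unlabeled competitor peptide control wells for full effect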
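Material: tagged CAL PDZ domain; buffer or medium: 25 mM sodium phosphate pH 7.4, 150 mM NaCl, TCEP, IgG, Thesit; compound dosing: single point, 20 µM; schedule: 1 h incubation at room temperature before polarization reading; measured by: FP readout, S and P plane fluorescence; read-out basis: percent inhibition from loss of millipolarization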
PKA-R1A activ: PKA-R1A complex activation | PKA-R1A dissociation, Cy5-IP20 fluorescence polarization; scaled: DMSO 0%, 113 µM cGMP 100% | activation, % at 11.4 µM | hit rate 0.083% among 340,000 | AID 504707;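 active = percent activation above the mean of all tested compounds plus 3 SD, cut at about 19% in these data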;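 also: higher means more PKAc released from R1A so a rise in polarization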
PKA-R2B act: activators of human PKA-R2B complex. PKA-R2B holoenzyme dissociation, Cy5-IP20 fluorescence polarization; R2B truncated from residue 108, S112A mutant; 0% DMSO only, 100% 113 µM cGMP. activation, % at 11.4 µM. hit rate 0.079% among 340,000;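 active = activation above a cutoff set at the mean over all compounds plus 3 SD, cut at about 18% in these data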;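 also: higher means more holoenzyme dissociation and a rise in polarization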
dFosB activator: activators of mouse delta FosB homodimer; P13346; purified delta FosB, TAMRA-CDK5 oligo fluorescence polarization; percent of positive-control signal above neutral wells; activation, % at 25 µM; hit rate 0.99% among 340,000;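 active = mean activation above about 17%, with every replicate also reaching it, limit read from the data, passing the limit was not always enough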
NTR1 ag: activates human neurotensin receptor 1; hit rate 0.17% among 330,000; P30989; AID 493036; NTR1-U2OS beta-arrestin-GFP spot imaging, agonist mode; activation, % at 20 µM;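 active = activation at or above 40% of the spot to cytoplasm intensity ratio, with at least 20 cells analyzed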;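 also: 0% = DMSO without peptide and 100% = 100 nM NTR1 peptide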
CAL PDZ FP-2: inhibitors of human CAL PDZ peptide binding | Q9HD26 | purified CAL PDZ, TMR-peptide fluorescence polarization, 1 h | inhibition, % at 24.9 µM | hit rate 0.92% among 300,000 | AID 602252;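 active = mean inhibition of at least 30% with at least half of replicates also reaching 30%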;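 also: 0% = DMSO neutral control and 100% = excess unlabeled competitor peptide PRC23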
R1A FP artifact: FP assay interference, PKA-R1A counter-screen. shares compounds with PKA-R1A activ. Cy5-IP20 peptide alone, fluorescence polarization artifact counterscreen. activation, % at 11.4 µM. hit rate 7% among 280;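 active = mean activation over triplicate runs exceeds the adjusted cutoff derived for the parent primary screen, cut at about 19% in these data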;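 also: no PKA protein present so any polarization rise reflects compound interference; 0% = tracer peptide mix alone and 100% = mix with added PKA catalytic subunit; higher means stronger polarization artifact and likely false positive in parent screen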
PKA-R1A confirm: confirmation of PKA-R1A complex activators | shares compounds with PKA-R1A activ | Cy5-IP20 fluorescence polarization, PKA-R1A holoenzyme dissociation | activation, % at 11.4 µM | hit rate 9% among 280 | AID 504800;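 active = mean activation over replicate wells exceeds the adjusted hit threshold taken from the earlier primary screen, cut at about 20% in these data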;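 also: 0% = holoenzyme mix with DMSO only and 100% = cGMP-activated control wells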
Target sequence (P00514 whole entry, looked up): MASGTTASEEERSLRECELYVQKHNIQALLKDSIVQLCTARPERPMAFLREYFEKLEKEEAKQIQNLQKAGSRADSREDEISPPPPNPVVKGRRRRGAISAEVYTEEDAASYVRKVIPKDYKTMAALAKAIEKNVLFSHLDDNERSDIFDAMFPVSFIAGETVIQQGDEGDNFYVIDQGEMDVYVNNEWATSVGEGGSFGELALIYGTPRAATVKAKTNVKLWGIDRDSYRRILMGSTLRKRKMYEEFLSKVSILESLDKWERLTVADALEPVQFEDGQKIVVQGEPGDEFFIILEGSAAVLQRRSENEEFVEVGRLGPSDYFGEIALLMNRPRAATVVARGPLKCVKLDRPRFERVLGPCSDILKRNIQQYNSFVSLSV
* hit, by the source's call; . = no result shown.

SMILES | CAL PDZ FP-1 | PKA-R1A activ | PKA-R2B act | dFosB activator | NTR1 ag | CAL PDZ FP-2 | R1A FP artifact | PKA-R1A confirm
C=CCN(C(=O)c1csnn1)C(C(=O)NC1CCCC1)c1ccccc1 (centres undefined) | 0 | -1 | -8 | -6 | -1 | -4 | . | .
COc1ccccc1NC(=O)Nc1nc(CC(=O)Nc2cc(F)ccc2F)cs1 | -2 | -3 | 1 | -7 | 9 | -1 | . | .
CC(=O)N1CCOc2ccc(S(=O)(=O)NCC3CCC(C(=O)Nc4ccc(C)cn4)CC3)cc21 (centres undefined) | -1 | -13 | 7 | 1 | 2 | -2 | . | .
O=C(COC(=O)c1ccco1)NCCc1ccc(Cl)cc1 | 0 | -6 | -2 | -7 | 0 | 2 | . | .
COc1ccc(/C=C2/S/C(=N/S(=O)(=O)Cc3ccccc3)NC2=O)cc1OC | -1 | 23* | 5 | -1 | 1 | -6 | 2 | -1
CCOC(=O)N1CCc2c(sc3ncn(C)c(=O)c23)C1 | 1 | 19* | 0 | -4 | 2 | 1 | -4 | 0
Cc1cc(C)c2c(CC(=O)NNC(=O)c3ccccc3)coc2c1 | 6 | 27* | 2 | -3 | -2 | -4 | 6 | 3
COc1ccc2cc(/C=N/O)c(Cl)nc2c1 | -1 | -6 | 2 | 10 | 0 | 5 | . | .
CCc1cc(C(=O)OC)c(NC(=O)CC2NCCNC2=O)s1 (centres undefined) | -1 | 25* | 7 | -7 | 0 | -6 | 5 | 3
CN(C)S(=O)(=O)c1ccc(Cl)c(C(=O)Nc2ccc(S(=O)(=O)N3CCOCC3)cc2)c1 | -1 | 11 | -15 | -12 | 0 | 7 | . | .
Cc1cccc(OCCCC(=O)NC2CCCCC2)c1 | -1 | -7 | 1 | -3 | 2 | 1 | . | .
CNC(=O)COc1ncnc2scc(-c3ccc(F)cc3)c12 | -3 | 19* | 1 | -3 | -1 | 1 | 3 | 5
COc1ccc(C2C(C#N)=C(N)OC(C(C)(C)C)=C2C#N)cc1OC (centres undefined) | . | 20* | -12 | 0 | 0 | -5 | 4 | 2
C/C(=N\Nc1cc(-c2ccccc2)nc(-c2ccccc2)n1)c1ccc(O)c(C)c1 | 0 | -4 | 1 | -13 | 34 | 5 | . | .
Cc1ccc(S(=O)(=O)NN=Cc2ccco2)cc1 | . | 22* | 1 | . | . | . | 2 | 2
COCCNc1nc2c(c(=O)n(C)c(=O)n2C)n1CCCc1ccccc1 | . | 5 | 2 | . | . | . | . | .
COCCNc1oc(/C=C/c2ccccc2)nc1C#N | -1 | -4 | -2 | -6 | -1 | -4 | . | .
Cc1ccc2sc(N(CCCN(C)C)C(=O)c3ccc(S(=O)(=O)N4CCCCCC4)cc3)nc2c1C | -5 | -9 | 2 | -19 | 12 | -5 | . | .
O=C(NCc1ccc2c(c1)OCO2)c1ccc2c(c1)S(=O)(=O)c1ccccc1C2=O | 0 | 22* | -7 | -3 | 3 | 0 | -2 | -2
CCc1ccc(NC(=O)CSc2nnc(-c3ccccn3)n2C)cc1 | -1 | 19* | 2 | 6 | 1 | 4 | 6 | 4
COc1ncnc2c1oc1nc(CC(C)C)c3c(c12)CC(C)(C)OC3 | -3 | 20* | 10 | -5 | 12 | -6 | 1 | 3
CN(/N=C/c1cccc(Br)c1)C1=NS(=O)(=O)c2ccccc21 | 0 | -6 | 3 | -12 | 8 | -3 | . | .
CN(C)CCNC(=O)c1c(CSc2ccc(Cl)cc2)noc1C(=O)NCc1ccccc1 | -1 | 20* | 2 | -10 | 2 | 0 | 3 | 5
CC#CC(=O)NC1CCCN(C2Cc3ccccc3C2)C1 (centres undefined) | 0 | 19* | 11 | -1 | 2 | -1 | 2 | 2

Screens from PubChem BioAssay.
